Experimental data published in ChEMBL document CHEMBL2034978, “Synthesis and evaluation of curcumin-related compounds for anticancer activity” (Eur J Med Chem, 2012).

Columns and labels:
Format in all cases: functional, cell-based
PANC-1 = test: Cytotoxicity against human PANC1 cells after 72 hrs by MTT assay; conditions: PANC-1, 72 h
Procedure, shortened: (§1)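 Seeded at 0.2 × 10⁵ cells/ml, grown 24 h, then exposed 72 h to a range of concentrations (upper limit 30). MTT read-out: formazan dissolved in DMSO, absorbance at 540 nm, growth expressed as percent of DMSO-treated cells.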

PC-3 = test: Cytotoxicity against human PC3 cells after 72 hrs by MTT assay; conditions: PC-3, 72 h; procedure, shortened: as §1
HT-29 = test: Cytotoxicity against human HT-29 cells after 72 hrs by MTT assay; conditions: HT-29, 72 h; procedure, shortened: as §1

SMILES | IC50 (PANC-1) | IC50 (PC-3) | IC50 (HT-29)
O=C1/C(=C/c2ccccn2)CCC/C1=C\c1ccccn1 | 1.3 µM | 1.28 µM | 1.43 µM
O=C1/C(=C/c2cccnc2)COC/C1=C\c1cccnc1 | 0.98 µM | 2.21 µM | 1.81 µM
COc1ccc(/C=C2\CC/C(=C\c3ccc(OC)cc3)C2=O)cc1 | > 30 µM | 25.8 µM | 23 µM
O=C1/C(=C/c2ccc(Br)cc2)CNC/C1=C\c1ccc(Br)cc1 | 2.06 µM | 1.95 µM | 4.13 µM
O=C1/C(=C/c2cccnc2)CC/C1=C\c1cccnc1 | 6.22 µM | 6.97 µM | 5.54 µM
O=C1/C(=C/c2ccncc2)CC/C1=C\c1ccncc1 | 7.88 µM | 5.58 µM | 7.58 µM
O=C1/C(=C/c2ccncc2)CCC/C1=C\c1ccncc1 | 2.18 µM | 2.12 µM | 2.35 µM
COc1cc(/C=C/C(=O)/C=C/c2cc(OC)c(OC)c(OC)c2)cc(OC)c1OC | 3.38 µM | 4.63 µM | 1.68 µM
O=C1/C(=C/c2ccc(Cl)cc2)CCC/C1=C\c1ccc(Cl)cc1 | 11.8 µM | 11.3 µM | 7.75 µM
COc1ccc(/C=C2\CCC/C(=C\c3ccc(OC)c(OC)c3OC)C2=O)c(OC)c1OC | 11.6 µM | 8.22 µM | 7.14 µM
COc1cc(/C=C/C(=O)/C=C/c2cc(OC)c(O)c(OC)c2)cc(OC)c1O | 2.23 µM | 3.41 µM | 2.24 µM
O=C(/C=C/c1ccc(Br)cc1)/C=C/c1ccc(Br)cc1 | 20.8 µM | 23.1 µM | 14 µM
O=C(/C=C/c1ccc(Cl)cc1)/C=C/c1ccc(Cl)cc1 | 14.1 µM | 16.7 µM | 10.9 µM
O=C1/C(=C/c2ccsc2)COC/C1=C\c1ccsc1 | 10.8 µM | 6.59 µM | 8.94 µM
O=C1/C(=C/c2ccc(Br)cc2)CC/C1=C\c1ccc(Br)cc1 | 25.3 µM | > 30 µM | 19.9 µM
COc1ccc(/C=C/C(=O)/C=C/c2ccc(OC)cc2)cc1 | 14 µM | 11.2 µM | 11.3 µM
O=C1/C(=C/c2ccc(O)cc2)COC/C1=C\c1ccc(O)cc1 | 11.1 µM | 7.28 µM | 3.86 µM
COc1cc(/C=C2\CCC/C(=C\c3cc(OC)c(OC)c(OC)c3)C2=O)cc(OC)c1OC | 9.66 µM | 6.17 µM | 4.23 µM
O=C1/C(=C/c2ccsc2)CSC/C1=C\c1ccsc1 | 7.49 µM | 4.13 µM | 6.75 µM
O=C1/C(=C/c2ccc(Br)cc2)CCC/C1=C\c1ccc(Br)cc1 | 12.2 µM | 13.6 µM | 9.19 µM
COc1ccc(/C=C2\COC/C(=C\c3ccc(OC)c(OC)c3OC)C2=O)c(OC)c1OC | 2.67 µM | 2.74 µM | 2.45 µM
COc1cc(/C=C2\COC/C(=C\c3cc(OC)c(O)c(OC)c3)C2=O)cc(OC)c1O | 1.72 µM | 0.91 µM | 1.44 µM
COc1ccc(/C=C2\CC/C(=C\c3ccc(OC)c(OC)c3OC)C2=O)c(OC)c1OC | 22.7 µM | 18.7 µM | 19.8 µM
COc1ccc(/C=C2\COC/C(=C\c3ccc(OC)cc3)C2=O)cc1 | 7.63 µM | 6.12 µM | 6.05 µM
O=C1/C(=C/c2ccc(F)cc2)CNC/C1=C\c1ccc(F)cc1 | 3.15 µM | 2.87 µM | 3.26 µM
COc1cc(/C=C2\CC/C(=C\c3cc(OC)c(O)c(OC)c3)C2=O)cc(OC)c1O | 9.63 µM | 9.98 µM | 7.8 µM
COc1cc(C=C2CSCC(=Cc3cc(OC)c(O)c(OC)c3)C2=O)cc(OC)c1O | 2.2 µM | 1.13 µM | 1.73 µM

SMILES | IC50 (PANC-1) | IC50 (PC-3) | IC50 (HT-29)
COc1ccc(/C=C2\CCC/C(=C\c3ccc(OC)cc3)C2=O)cc1 | 15.9 µM | 12.3 µM | 13.7 µM
COc1cc(/C=C2\CCC/C(=C\c3cc(OC)c(O)c(OC)c3)C2=O)cc(OC)c1O | 2.63 µM | 4.14 µM | 2.7 µM
COc1ccc(C=C2CSCC(=Cc3ccc(OC)cc3)C2=O)cc1 | 10.9 µM | 8.46 µM | 7.93 µM
O=C(/C=C/c1ccc(O)cc1)/C=C/c1ccc(O)cc1 | 13.6 µM | 9.68 µM | 9.38 µM
O=C(/C=C/c1ccc(F)cc1)/C=C/c1ccc(F)cc1 | 12.5 µM |  | 9.35 µM
O=C1/C(=C/c2ccc(Cl)cc2)CC/C1=C\c1ccc(Cl)cc1 | 23.2 µM | 25 µM | 15.9 µM
COc1ccc(C=C2CSCC(=Cc3ccc(OC)c(OC)c3OC)C2=O)c(OC)c1OC | 4.71 µM | 3.78 µM | 2.89 µM
O=C1/C(=C/c2ccc(O)cc2)CCC/C1=C\c1ccc(O)cc1 | 13.2 µM | 13.2 µM | 11.7 µM
O=C1/C(=C/c2ccccn2)CC/C1=C\c1ccccn1 | 5.19 µM | 2.94 µM | 5.36 µM
O=C1/C(=C/c2ccc(Cl)cc2)CNC/C1=C\c1ccc(Cl)cc1 | 3.73 µM | 3.63 µM | 6.33 µM
COc1ccc(/C=C/C(=O)/C=C/c2ccc(OC)c(OC)c2)cc1OC | 3.39 µM | 2.98 µM | 2.17 µM
O=C1/C(=C/c2ccc(F)cc2)CC/C1=C\c1ccc(F)cc1 | 19.7 µM | 19 µM | 14.4 µM
O=C(/C=C/c1ccc(O)c(O)c1)/C=C/c1ccc(O)c(O)c1 | 13.4 µM | 8.99 µM | 9.02 µM
O=C1/C(=C/c2cccnc2)CCC/C1=C\c1cccnc1 | 2.5 µM | 2.16 µM | 1.99 µM
COc1ccc(/C=C2\CC/C(=C\c3ccc(OC)c(OC)c3)C2=O)cc1OC | 13.7 µM | 9.3 µM | 13.5 µM
O=C1/C(=C/c2ccsc2)CC/C1=C\c1ccsc1 | 27.9 µM | 23 µM | 19.7 µM
O=C1/C(=C/c2ccc(F)cc2)CCC/C1=C\c1ccc(F)cc1 | 10.4 µM | 11.9 µM | 7.56 µM
O=C1/C(=C/c2ccncc2)CSC/C1=C\c1ccncc1 | 1.14 µM | 0.7 µM | 1.29 µM
COc1cc(/C=C2\CC/C(=C\c3cc(OC)c(OC)c(OC)c3)C2=O)cc(OC)c1OC | 18.8 µM | 16.4 µM | 12.7 µM
COc1cc(/C=C2\CCC/C(=C\c3ccc(O)c(OC)c3)C2=O)ccc1O [CYCLOVALONE] | 4.43 µM | 5.89 µM | 3.73 µM
O=C1/C(=C/c2ccsc2)CCC/C1=C\c1ccsc1 | 17.4 µM | 14.6 µM | 17.3 µM
COc1cc(/C=C2\CC/C(=C\c3ccc(O)c(OC)c3)C2=O)ccc1O | 15.5 µM | 15.5 µM | 9.7 µM
O=C1/C(=C/c2ccccn2)COC/C1=C\c1ccccn1 | 3.24 µM | 1.88 µM | 3.28 µM
COc1ccc(/C=C2\CCC/C(=C\c3ccc(OC)c(OC)c3)C2=O)cc1OC | 4.46 µM | 5.2 µM | 4 µM
O=C1C(=Cc2ccc(O)cc2)CSCC1=Cc1ccc(O)cc1 | 12 µM | 8.23 µM | 4.27 µM
O=C1/C(=C/c2ccc(O)cc2)CC/C1=C\c1ccc(O)cc1 | > 30 µM | 22.9 µM | 21.4 µM
